# Screening results from PubChem.
# Sampled rows, rich in hits. Any-hit rate of the full collection: about 2.3%.
# Diaph act CS = compounds boosting diaphorase resazurin reduction – biochemical, uHTS, resorufin fluorescence, counter-screen for diaphorase-coupled primary assays, primary screen; Diaphorase/resazurin coupled assay, 16 min; active compounds read high; 1 = vehicle wells, 0 = NADH-free wells; activation factor at 20 µM; hit rate 0.005% among 190,000; AID 1229, 2008;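 active = diaphorase activity raised at least twofold by the compound at 20 µM; inactive = activation factor below 2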
#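 Measured by – red resorufin fluorescence at 544/590 nm excitation/emission · Test system – Clostridium kluyveri diaphorase, purified enzyme · Incubation – reaction time 16 min, room temperature · Buffer or medium – 50 mM HEPES pH 7.4 with 4.542 mM MgCl2, 0.005% Tween 20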
# G6PDH counter = L. mesenteroides G6PDH inhibitors, counter-screen for G6PDH-coupled screening assays, biochemical, Leuconostoc mesenteroides enzyme; glucose-6-phosphate dehydrogenase [Leuconostoc mesenteroides]; Purified L. mesenteroides G6PDH, diaphorase/resazurin coupled fluorescence, 45 min; inhibition, % at 5 µM; hit rate 0.12% among 200,000; AID 1020, 2008; in the data active = inhibition above about 50%
# FLuc inhib CS = firefly luciferase enzyme inhibitors, primary screen, artefact control for luciferase-based inhibitor screens, biochemical, luminescence, ATPLite. Luciferin 4-monooxygenase (Photinus pyralis), P08659. hit rate 1.5% among 200,000. inhibition, % at 10 µM. AID 1006, 2008. 10 min;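 active = inhibition above about 50% when tested at 10 µM, limit read from the data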
# Target sequence (P08659 whole entry, looked up): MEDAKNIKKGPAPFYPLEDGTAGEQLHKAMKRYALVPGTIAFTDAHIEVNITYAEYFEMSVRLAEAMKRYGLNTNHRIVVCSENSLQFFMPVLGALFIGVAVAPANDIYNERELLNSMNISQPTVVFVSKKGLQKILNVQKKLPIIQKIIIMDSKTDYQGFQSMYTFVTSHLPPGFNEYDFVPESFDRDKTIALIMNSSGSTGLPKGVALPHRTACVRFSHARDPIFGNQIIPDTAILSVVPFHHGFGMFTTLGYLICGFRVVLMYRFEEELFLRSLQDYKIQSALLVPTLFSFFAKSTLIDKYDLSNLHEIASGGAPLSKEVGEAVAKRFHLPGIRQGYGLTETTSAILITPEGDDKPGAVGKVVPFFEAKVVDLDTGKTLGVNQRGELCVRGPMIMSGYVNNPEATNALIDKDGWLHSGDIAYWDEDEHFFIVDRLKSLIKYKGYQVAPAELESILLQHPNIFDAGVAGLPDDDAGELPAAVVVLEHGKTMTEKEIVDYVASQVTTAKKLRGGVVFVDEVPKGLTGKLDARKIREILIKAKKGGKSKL
# FLuc stim CS = FLuc activators, initial screening, artefact control for FLuc-dependent activation tests, biochemical, ATPlite luminescence | Luciferin 4-monooxygenase (Photinus pyralis), P08659 | ATPlite luciferase biochemical, 10 min; 0 = ATP-free wells, 1 = DMSO control | activation factor at 10 µM | 200,000 tested, under 10 active;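 active = luciferase activation factor, scaled between plate controls, of at least 2 with compound at 10 µM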
#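 Material: Luciferase/luciferin reagent mix; Doses: test compounds dosed from 2 mM stocks in 100% DMSO; Schedule: 10 min incubation after luciferase reagent addition, room temperature; Measured by: luminescence from luciferase reaction; Read-out: luminescence gain marking luciferase activators.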
# Diaph inh CS = diaphorase inhibitors and chemical oxidizers, primary screen, counter-screen for diaphorase-coupled primary assays, biochemical, uHTS, resorufin fluorescence; diaphorase resazurin-to-resorufin fluorescence, NADH, 16 min; bacterial (C. kluyveri) enzyme, not human; inhibition, % at 20 µM; hit rate 0.69% among 190,000;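 active = primary screen inhibition at 20 µM above a set limit, cut at about 50% in these data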;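 note: plate controls were DMSO with full reaction for no effect and wells lacking NADH for full effect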
#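 System: Diaphorase enzyme from Clostridium kluyveri | Amount: Enzyme working solution with 0.14 U/mL diaphorase | Benchmarks: No-NADH positive control and DMSO neutral control | Signal: Fluorescence of resorufin formed from resazurin, Ex 544/Em 590 nm | Schedule: 16-min room-temperature incubation before reading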
# Numbers without * were called inactive; x = no result shown.
SMILES,Diaph act CS,G6PDH counter,FLuc inhib CS,FLuc stim CS,Diaph inh CS
O=C(CSc1cccc2cccc(Cl)c12)NC1=NCCS1,0.8,8,-1,1,20
CCc1cc2c(Sc3nc4ccccc4s3)ncnc2s1,0.9,4,-1,1,9
COC(=O)c1ccc(NC(=O)c2ccc3c(c2)OCO3)cc1,0.9,-3,13,0.9,11
CC(C)c1ccc(C(=O)NN2C(=O)C3CCCCC3C2=O)cc1 (configuration not stated),1,7,80*,0.2,4
C=CCc1cccc2cc(C(=O)Nc3ccc(S(=O)(=O)Nc4nnc(CC)s4)cc3)c(=O)oc12,0.5,-22,3,1,52*
COc1ccc(C(=O)CSc2nnc(CN3CCCCC3)n2-c2ccc(F)cc2)cc1,0.8,-23,-6,1.1,15
CCC(C)NC(=O)CN(c1ccc(Cl)c(Cl)c1)S(C)(=O)=O (configuration not stated),1,8,-7,1.1,4
Cc1nc2ccc(S(=O)(=O)NCC(=O)Nc3cccc(F)c3)cc2s1,0.9,2,-1,1,8
NC(=O)c1c(NC(=O)CSc2nnc(-c3ccco3)n2-c2ccccc2)sc2c1CCC2,0.5,9,1,1,53*
COc1ccc(/C=C/C(=O)C23CC4CC(CC(C4)C2)C3)cc1CN1CCOCC1,1,4,0,1,0
O=c1c2cn[nH]c2[nH]c(=S)n1-c1cccc2ccccc12,0.6,8,-8,1.1,43
COC(=O)c1ccc(-c2nc3ccccc3[nH]2)cc1,0.8,2,91*,0.1,16
O=C(O)c1cc(-c2ccc(O)cc2)on1,0.3,15,-7,1.1,75*
COc1ccc2c(c1OC)C(=O)N1c3ccccc3C(=O)N(c3ccccc3F)C21 (configuration not stated),1,-23,-2,1,5
CC(=O)c1c(C)[nH]c(C(=O)Nc2ccc(C)cn2)c1C,1,1,88*,0.1,-2
COc1cccc(-c2nnc(Nc3nc4c(F)cccc4s3)o2)c1,1.1,13,88*,0.1,-15
O=C(CCN1CCN(c2ccccc2)CC1)N/N=C/c1ccc(O)c(O)c1O,0.4,33,6,0.9,64*
COc1cc(C(=O)OCC(=O)NCCN2C(=O)CSC2=O)ccc1OCc1c(C)noc1C,1,0,-6,1.1,-2
COc1ccc(C(=O)C2CCCN(C(=O)COc3ccc(C(C)=O)cc3)C2)cc1F (configuration not stated),0.3,14,4,1,70*
CC1(C)CC(=O)C=C(NNC(=O)OC(C)(C)C)C1,0.9,13,-1,1,6
Cc1cccn2cc(-c3ccc(S(=O)(=O)N4CCCCC4)cc3)nc12,x,19,-5,1,x
O=C(/C=C/c1ccc2c(c1)OCO2)c1ccc[nH]1,0.9,-2,76*,0.2,5
Cn1c(/C=N/Nc2nc3ccccc3[nH]2)nc2ccccc21,1.2,5,83*,0.2,-18
Cc1c2cc(O)c(=O)cc-2oc2cc(O)c(O)cc12,0.2,18,5,0.9,80*
CCOc1ccccc1NC(=S)Nc1ccc(S(N)(=O)=O)cc1,0.7,16,-8,1.1,27
O=C(O[C@@H]1OC2COC(=O)c3cc(O)c(O)c(O)c3-c3c(cc(O)c(O)c3O)C(=O)O[C@@H]([C@H]1O)[C@@H]2O)c1cc(O)c(O)c(O)c1,0.4,8,1,1,62*
COc1ccc2oc(C(=O)OCc3c(C)noc3C)c(C)c2c1,0.8,8,1,1,17
COC(=O)c1ccccc1NC(=O)Nc1nnc(N2CCCCC2C)s1 (configuration not stated),0.9,10,-1,1,14
COc1ccc(/C=N/c2c(-c3ccc(OC)cc3)nc3n2CCS3)cc1,0.6,-7,59*,0.4,40
Cc1nc(-c2ccccc2)sc1-c1ccn[nH]1,1,-3,70*,0.3,0
